Laboratory results as given in ChEMBL document CHEMBL4680093 (J Med Chem, 2016).

Assays:
[1] = biological target: 11-beta-hydroxysteroid dehydrogenase 1 (Mus musculus, UniProt P50172); test: Inhibition of mouse 11beta-HSD1 expressed in microsomes; parameters: species or system Microsome
Method in brief: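 HEK293 cell lysates (microsomal fractions) overexpressing human or mouse 11β-HSD1 were incubated with cortisone, a range of inhibitor concentrations and an NADPH regenerating system in sodium phosphate buffer at 37°C for 1 h. Cortisol in the supernatant was quantified by ELISA. Percent inhibition was fitted to a sigmoidal dose-response curve to give IC50.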

[2] = biological target: T1, Cytochrome P450 1A2 (Homo sapiens, UniProt P05177); test: Inhibition of CYP1A2 in pooled human liver microsomes using phenacetin as substrate in presence of NADPH incubated for 10 mins by LC-MS/MS analysis
T1 sequence (P05177 whole entry): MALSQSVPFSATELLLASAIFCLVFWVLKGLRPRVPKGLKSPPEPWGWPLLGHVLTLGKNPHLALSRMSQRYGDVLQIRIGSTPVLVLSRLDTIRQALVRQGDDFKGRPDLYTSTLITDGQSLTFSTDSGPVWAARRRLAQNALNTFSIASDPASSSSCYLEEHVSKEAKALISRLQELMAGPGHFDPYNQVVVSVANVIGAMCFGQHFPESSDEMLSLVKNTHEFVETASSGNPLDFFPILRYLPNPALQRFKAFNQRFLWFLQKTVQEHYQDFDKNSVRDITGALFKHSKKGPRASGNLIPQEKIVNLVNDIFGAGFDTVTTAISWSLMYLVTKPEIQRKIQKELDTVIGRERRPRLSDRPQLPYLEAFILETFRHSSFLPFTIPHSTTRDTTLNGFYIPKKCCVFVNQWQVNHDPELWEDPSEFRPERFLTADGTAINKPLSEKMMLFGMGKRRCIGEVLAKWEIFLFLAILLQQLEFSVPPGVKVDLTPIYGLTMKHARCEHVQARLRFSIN

[3] = biological target: T2, Nuclear receptor subfamily 1 group I member 2 (Homo sapiens, UniProt O75469); test: Activation of PXR (unknown origin) at 10 uM relative to rifampicin; assay type: ADME
T2 sequence (O75469 whole entry): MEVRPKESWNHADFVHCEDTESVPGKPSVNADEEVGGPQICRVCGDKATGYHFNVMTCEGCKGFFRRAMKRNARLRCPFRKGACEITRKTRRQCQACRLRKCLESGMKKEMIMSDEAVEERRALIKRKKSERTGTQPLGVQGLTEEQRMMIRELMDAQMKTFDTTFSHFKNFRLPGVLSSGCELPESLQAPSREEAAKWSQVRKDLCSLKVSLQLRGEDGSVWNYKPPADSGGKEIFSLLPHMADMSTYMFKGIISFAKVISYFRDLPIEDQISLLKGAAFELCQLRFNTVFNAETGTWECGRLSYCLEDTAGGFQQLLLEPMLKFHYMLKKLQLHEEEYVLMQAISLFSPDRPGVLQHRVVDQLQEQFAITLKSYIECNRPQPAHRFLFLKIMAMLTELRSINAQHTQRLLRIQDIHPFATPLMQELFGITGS

[4] = biological target: T3, UDP-glucuronosyltransferase 1A1 (Homo sapiens, UniProt P22309); test: Inhibition of UGT1A1 (unknown origin); assay type: ADME
T3 sequence (P22309 whole entry): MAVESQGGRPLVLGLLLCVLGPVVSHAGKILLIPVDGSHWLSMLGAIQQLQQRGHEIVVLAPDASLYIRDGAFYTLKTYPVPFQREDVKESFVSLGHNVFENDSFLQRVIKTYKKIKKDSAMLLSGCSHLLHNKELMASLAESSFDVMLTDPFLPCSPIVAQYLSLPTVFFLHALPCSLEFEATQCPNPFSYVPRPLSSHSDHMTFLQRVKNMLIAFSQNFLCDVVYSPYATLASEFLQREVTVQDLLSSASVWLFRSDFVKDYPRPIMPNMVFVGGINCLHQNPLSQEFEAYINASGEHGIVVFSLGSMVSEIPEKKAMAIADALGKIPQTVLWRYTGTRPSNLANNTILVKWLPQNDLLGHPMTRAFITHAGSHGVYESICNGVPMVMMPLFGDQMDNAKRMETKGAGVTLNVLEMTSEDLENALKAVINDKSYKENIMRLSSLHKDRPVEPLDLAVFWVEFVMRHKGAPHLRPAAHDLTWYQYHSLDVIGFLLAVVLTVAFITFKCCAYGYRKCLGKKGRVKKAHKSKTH

[5] = Drug level in mouse liver at 10 mg/kg, po measured after 2 hrs post dose; assay type: ADME, organism-based; details: in vivo
Method in brief: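 C57BL/6 mice given a single oral 10 mg/kg dose in 0.5% methylcellulose plus 1% Tween80. Sacrifice at 2 h post-dose, with collection of brain, liver, adipose and plasma. Compound concentration expressed as nmol/g, along with tissue/plasma ratio.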

[6] = Volume of distribution at steady state in mouse at 1 mg/kg, iv; assay type: ADME, organism-based; details: in vivo, read-out: Vdss
Method in brief: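 Single-dose PK study. The iv dose was given in 10% hydroxypropyl-β-cyclodextrin and the oral dose in 0.5% methylcellulose/1% Tween80. Mouse and rat received 1 mg/kg iv and 5 mg/kg po. Dog received 0.5 mg/kg iv and 4 mg/kg po. CL, Vss, t1/2, AUC, Cmax, tmax and F were derived.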

[7] = AUC in mouse at 1 mg/kg, iv; assay type: ADME, organism-based; parameters: dose 1 mg/kg; details: in vivo

Sequence of 11-beta-hydroxysteroid dehydrogenase 1 (P50172 whole entry): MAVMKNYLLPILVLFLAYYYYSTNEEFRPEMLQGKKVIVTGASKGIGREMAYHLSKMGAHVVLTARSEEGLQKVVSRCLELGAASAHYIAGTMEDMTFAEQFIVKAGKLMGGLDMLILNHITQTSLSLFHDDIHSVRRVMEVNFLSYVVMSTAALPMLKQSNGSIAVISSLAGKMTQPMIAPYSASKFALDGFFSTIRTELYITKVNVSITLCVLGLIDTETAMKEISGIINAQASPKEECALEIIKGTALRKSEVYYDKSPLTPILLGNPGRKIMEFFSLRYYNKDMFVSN

Compound: C[C@@H]1CN(c2ccc(S(C)(=O)=O)cc2F)CCN1c1nccc(C(=O)NC2C3CC4CC2CC(O)(C4)C3)n1 (some centres not stated)
- IC50 [1]: 0.0016 µM
- IC50 [2]: > 10 µM
- Activity [3]: 0%
- IC50 [4]: 5.6 µM
- Drug uptake [5]: 31 nmol/g
- Vd [6]: 1.1 L/kg
- AUC [7]: 2350 ng·h/mL
